Test results: PubChem BioAssay
Activity calls are given as the source filed them.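 Rule for the calls, unless noted: active = viability loss from added drug above about 55%, and viability with drug at most 40%, in both replicates (limit read from the data, passing the limit was not always enough); inconclusive = both conditions met in only one replicate; inactive = neither replicate meets both conditions.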

Key:
[1] = HUVEC growth inhibition – cell-based, human, primary screen (AID 575;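 active = viability at or below 30% in both replicate assays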;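 note: 100% = median of untreated cell wells with 0.1% DMSO on each plate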); conditions: HUVEC proliferation, CellTiter-Glo luminescence, 72 h; at 10 µM; stronger effect = lower value
How it was run: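 System – primary HUVEC, no more than 12 passages · Medium – Low-serum (2% FBS) EBM, supplemented · Times – 72 h exposure, 37 °C, 5% CO2, 30 min RT equilibration · Measured by – luminescent ATP assay · Read-out – % viability relative to median vehicle-well signal on each plate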

[2] = growth inhibitors of H69AR lung tumor, primary screen, human, duplicate replicates (AID 580;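 active = viability at or under a set limit in both replicates, limit being median viability minus 3 SD, cut at about 48% in these data, passing the limit was not always enough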;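 note: 100% = mean luminescence of untreated wells and 0% = no signal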); conditions: H69AR lung tumor cells viability, ATP luminescence, 72 h; at 10 µM; stronger effect = lower value
[3] = reversal of MRP1-mediated doxorubicin resistance, pilot screen, H69AR cells, doxorubicin co-treatment (AID 601); conditions: CellTiter-Glo, 72 h, at 10 µM; for differential viability (reversal): stronger effect = higher value
[4] = 384-well plate pilot, post-Golgi transport modulator project, inhibition of yeast transport mutant growth (AID 636; in the data active = inhibition above about 31%); conditions: absorbance 615 nm, about 18 h, stronger effect = higher value
[5] = growth suppression of yeast trafficking mutant, preliminary HTS, modulators of trafficking downstream of Golgi apparatus project, 1536-format plate, OD 615 nm (AID 637; in the data active = inhibition above about 30%); conditions: yeast transport mutant growth, absorbance 615 nm, 18 h; stronger effect = higher value
[6] = H69AR cells + 2 uM doxorubicin, measured here: viability with 2 uM doxorubicin, stronger effect = lower value
[7] = H69AR cells, compound alone cytotoxicity

Row | Compound | viability [1] | viability [2] | differential viability (reversal) ([3]; H69AR cells + 2 uM doxorubicin) | viability [3, 6] | viability [3, 7] | inhibition [4] | inhibition [5]
1 | Cc1nc(NC2=NCN(CCc3ccccc3)CN2)nc2c(C)cccc12 | 81.9% (inactive) | 78% (inactive) | -15.7% (inactive) | 93.7% | 78% | -3.82% (inactive) | 4.76% (inactive)
2 | CCOC(=O)C1CCN(C(=O)Nc2ccc(Cl)cc2Cl)CC1 | 100% (inactive) | 104% (inactive) | 19.9% (inactive) | 84.1% | 104% | -4.61% (inactive) | 3.65% (inactive)
3 | COc1ccc(C2C(C#N)=C(N)Oc3cc4c(cc32)OCO4)cc1 (stereo not given) | 53.4% (inactive) | 32.8% (active) | -49.4% (inactive) | 82.2% | 32.8% | -5.07% (inactive) | -1.11% (inactive)
4 | CCc1ccc2[nH]c(=O)c(C(c3nnnn3CC3CCCO3)N3CCCc4ccccc43)cc2c1 (stereo not given) | 88.5% (inactive) | 91.8% (inactive) | -6.4% (inactive) | 98.2% | 91.8% | -7.2% (inactive) | -1.9% (inactive)
5 | CCOC(=O)C1CCN(S(=O)(=O)c2cccc(-c3csc(C)n3)c2)CC1 | 101% (inactive) | 90.4% (inactive) | 5.91% (inactive) | 84.5% | 90.4% | -5.2% (inactive) | 3.81% (inactive)
6 | COc1ccccc1C(=O)Nc1c2c(nn1-c1cccc(C)c1C)CS(=O)(=O)C2 | 49.2% (inactive) | 95.2% (inactive) | 22.9% (inactive) | 72.3% | 95.2% | -4.13% (inactive) | 1.94% (inactive)
7 | O=C(CSc1nc2c(sc3ccccc32)c(=O)n1Cc1ccco1)NCC1CCCO1 (stereo not given) | 78.8% (inactive) | 81.2% (inactive) | -4.63% (inactive) | 85.8% | 81.2% | -1.17% (inactive) | 5.71% (inactive)
8 | O=C1c2cccnc2C(=O)N1c1cccc(-c2nc3ccccc3o2)c1 | 111% (inactive) | 92.9% (inactive) | 6.53% (inactive) | 86.4% | 92.9% | -6.27% (inactive) | 3.65% (inactive)
9 | CC1(C)CC(=O)c2c(O)cc(O)cc2O1 | 107% (inactive) | 99.7% (inactive) | 15.4% (inactive) | 84.3% | 99.7% | -8.42% (inactive) | -1.43% (inactive)
10 | CCCCNC(=O)c1cc(-c2ccc(F)cc2)on1 | 74.1% (inactive) | 81.2% (inactive) | 21.9% (inactive) | 59.2% | 81.2% | -2.5% (inactive) | -1.11% (inactive)
11 | O=C(CN1C(=O)CC(c2ccccc2)=Nc2ccccc21)NCc1ccco1 | 99.2% (inactive) | 92.3% (inactive) | 12.9% (inactive) | 79.4% | 92.3% | -1.82% (inactive) | 13.5% (inactive)
12 | c1ccc(CNC2=NCCC2)nc1 | 102% (inactive) | 101% (inactive) | 3.93% (inactive) | 96.8% | 101% | -0.91% (inactive) | -7.46% (inactive)
13 | O=C(O)CCc1ccc(-c2ccccc2)n1CC(=O)O | 88.9% (inactive) | 93% (inactive) | 1.87% (inactive) | 91.1% | 93% | -1.43% (inactive) | 12.5% (inactive)
14 | CCCn1c(SCC(=O)Nc2ccccc2C(=O)OC)nc2c1c(=O)n(C)c(=O)n2C | 94.9% (inactive) | 84.5% (inactive) | 2.33% (inactive) | 82.2% | 84.5% | -7.47% (inactive) | 3.02% (inactive)
15 | CCCC(C)C1C(C#N)=C(N)Oc2cc(C)oc(=O)c21 (stereo not given) | 98.4% (inactive) | 85.7% (inactive) | -6.91% (inactive) | 92.6% | 85.7% | -2.5% (inactive) | 4.76% (inactive)
16 | Cc1noc(NS(=O)(=O)c2ccc(NC(=O)CCC3CCCC3)cc2)c1C | 88.9% (inactive) | 94% (inactive) | 11.6% (inactive) | 82.4% | 94% | -4.03% (inactive) | -0.16% (inactive)
17 | CC(C)c1nnc(NC(=O)CCC(=O)NCc2ccc3c(c2)OCO3)s1 | 103% (inactive) | 97.7% (inactive) | -1.39% (inactive) | 99.1% | 97.7% | -5.2% (inactive) | 2.86% (inactive)
18 | COc1cccc(C(c2nnnn2Cc2ccccc2)N2CCN(C(=O)c3ccco3)CC2)c1OC (stereo not given) | 77.5% (inactive) | 82.3% (inactive) | -9.06% (inactive) | 91.4% | 82.3% | -1.84% (inactive) | -6.35% (inactive)
19 | CC(=O)c1cccc(NS(=O)(=O)c2ccc3c(c2)oc(=O)n3C)c1 | 92.4% (inactive) | 106% (inactive) | 8.94% (inactive) | 96.7% | 106% | -2.67% (inactive) | -1.9% (inactive)
20 | CC1(C)NC(=O)N(CCCOc2ccc(Br)cc2Cl)C1=O | 86% (inactive) | 89.7% (inactive) | 15.5% (inactive) | 74.3% | 89.7% | -3.82% (inactive) | 4.29% (inactive)
